Test results as given in ChEMBL document CHEMBL2151002 (J Med Chem, 2012).
Calls of active or inactive are those of the source. No cut-off for these calls is given here.

Tests used:
[1] = test system: Radical scavenging activity; experiment: Antioxidant activity assessed as DPPH radical scavenging activity; format: functional
How it was run: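 Methanolic compound solutions (20–250 µM) mixed 1:1 with 200 µM methanolic DPPH and shaken at 30 °C for 20 min. Absorbance read at 517 nm. Controls were DPPH plus methanol; methanol alone served as background. % scavenging = (A control − A sample)/A control × 100, giving IC50.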

D(3) dopamine receptor [2] = molecular target: D(3) dopamine receptor (Rattus norvegicus, UniProt P19020); experiment: Displacement of [3H]spiroperidol from rat cloned dopamine D3 receptor expressed in HEK293 cells; format: cell-based
D(3) dopamine receptor (Rattus norvegicus, UniProt P19020), sequence (P19020 whole entry): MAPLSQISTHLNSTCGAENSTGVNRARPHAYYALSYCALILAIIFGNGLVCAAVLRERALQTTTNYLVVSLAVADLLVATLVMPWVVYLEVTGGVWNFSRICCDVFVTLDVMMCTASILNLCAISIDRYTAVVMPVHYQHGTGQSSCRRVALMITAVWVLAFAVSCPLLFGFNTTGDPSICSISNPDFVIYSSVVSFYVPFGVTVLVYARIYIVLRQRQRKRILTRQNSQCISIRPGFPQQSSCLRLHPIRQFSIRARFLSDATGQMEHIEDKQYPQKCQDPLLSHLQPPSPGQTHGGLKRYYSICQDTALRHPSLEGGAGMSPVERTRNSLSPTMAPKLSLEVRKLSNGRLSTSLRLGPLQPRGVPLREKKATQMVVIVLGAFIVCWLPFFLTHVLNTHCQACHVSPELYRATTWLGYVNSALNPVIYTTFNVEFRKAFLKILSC

D(2) dopamine receptor [3] = molecular target: D(2) dopamine receptor (Rattus norvegicus, UniProt P61169); experiment: Displacement of [3H]spiroperidol from rat cloned dopamine D2L receptor expressed in HEK293 cells; format: cell-based
D(2) dopamine receptor (Rattus norvegicus, UniProt P61169), sequence (P61169 whole entry): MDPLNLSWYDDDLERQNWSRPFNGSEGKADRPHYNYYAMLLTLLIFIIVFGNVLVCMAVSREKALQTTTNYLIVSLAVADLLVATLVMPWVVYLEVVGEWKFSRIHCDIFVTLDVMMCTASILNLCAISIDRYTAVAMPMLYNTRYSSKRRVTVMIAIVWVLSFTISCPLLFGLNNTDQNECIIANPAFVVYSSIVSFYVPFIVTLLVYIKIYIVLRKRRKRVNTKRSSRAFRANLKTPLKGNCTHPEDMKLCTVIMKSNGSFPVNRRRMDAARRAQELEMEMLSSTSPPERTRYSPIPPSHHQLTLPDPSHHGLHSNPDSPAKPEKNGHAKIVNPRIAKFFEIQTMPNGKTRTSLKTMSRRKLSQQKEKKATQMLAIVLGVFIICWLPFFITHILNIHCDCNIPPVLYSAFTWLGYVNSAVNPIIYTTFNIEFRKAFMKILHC

Rattus norvegicus [4] = species: Rattus norvegicus; experiment: Selectivity ratio of Ki for rat cloned dopamine D2L receptor to Ki for rat cloned dopamine D3 receptor
D(3) dopamine receptor [5] = molecular target: D(3) dopamine receptor (Homo sapiens, UniProt P35462); experiment: Agonist activity at human cloned dopamine D3 receptor expressed in CHO cells by [35S]GTPgammaS binding assay; format: functional, cell-based
D(3) dopamine receptor (Homo sapiens, UniProt P35462), sequence (P35462 whole entry): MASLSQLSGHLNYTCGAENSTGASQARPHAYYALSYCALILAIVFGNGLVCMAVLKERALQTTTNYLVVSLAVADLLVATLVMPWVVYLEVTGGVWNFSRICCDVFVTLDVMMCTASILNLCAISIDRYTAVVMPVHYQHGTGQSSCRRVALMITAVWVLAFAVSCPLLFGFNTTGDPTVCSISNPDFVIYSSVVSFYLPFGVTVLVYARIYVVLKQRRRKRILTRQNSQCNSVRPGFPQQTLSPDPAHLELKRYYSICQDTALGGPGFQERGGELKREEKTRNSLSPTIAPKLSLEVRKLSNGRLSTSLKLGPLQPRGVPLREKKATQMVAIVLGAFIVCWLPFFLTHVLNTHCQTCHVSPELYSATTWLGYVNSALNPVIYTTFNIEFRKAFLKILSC

D(2) dopamine receptor [6] = molecular target: T1, D(2) dopamine receptor (Homo sapiens, UniProt P14416); experiment: Agonist activity at human cloned dopamine D2 receptor expressed in CHO cells by [35S]GTPgammaS binding assay; format: functional, cell-based
T1 sequence (P14416 whole entry): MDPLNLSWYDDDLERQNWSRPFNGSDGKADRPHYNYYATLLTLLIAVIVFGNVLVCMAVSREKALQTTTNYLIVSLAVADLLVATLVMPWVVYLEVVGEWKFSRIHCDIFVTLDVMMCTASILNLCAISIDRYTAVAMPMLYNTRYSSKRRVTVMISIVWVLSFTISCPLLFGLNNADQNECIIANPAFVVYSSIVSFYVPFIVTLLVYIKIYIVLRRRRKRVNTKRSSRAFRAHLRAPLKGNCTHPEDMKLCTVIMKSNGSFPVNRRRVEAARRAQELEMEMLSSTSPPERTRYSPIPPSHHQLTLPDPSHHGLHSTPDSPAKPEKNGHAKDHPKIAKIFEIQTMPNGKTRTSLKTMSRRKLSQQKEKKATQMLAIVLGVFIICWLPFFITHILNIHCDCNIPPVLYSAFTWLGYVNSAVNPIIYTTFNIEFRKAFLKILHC

D(2) dopamine receptor [7] = molecular target: T1, D(2) dopamine receptor; experiment: Agonist activity at human cloned dopamine D2 receptor expressed in CHO cells by [35S]GTPgammaS binding assay relative to dopamine; format: functional, cell-based
Rattus norvegicus [8] = experiment: Reversal of reserpine-induced akinesia in Sprague-Dawley rat at 10 umol/kg, sc administered 18 hrs post reserpine challenge measured for 6 hrs; format: functional, organism-based
Rattus norvegicus [9] = experiment: Reversal of reserpine-induced akinesia in Sprague-Dawley rat at 5 umol/kg, sc administered 18 hrs post reserpine challenge measured for 6 hrs; format: functional, organism-based

Ki (D(3) dopamine receptor [2]) [nM]	Ki (D(2) dopamine receptor [3]) [nM]	Ratio Ki (Rattus norvegicus [4])	Compound	other results
4.1	1240	303	CCCN(CCN1CCN(C(=O)c2ccc3[nH]ccc3c2)CC1)C1CCc2nc(N)sc2C1 (racemic)	Activity [1]: Dose-dependent effect
–	–	–	CCCN(CCN1CCN(c2ccc(-c3ccccc3)cc2)CC1)[C@H]1CCc2nc(N)sc2C1	EC50 (D(3) dopamine receptor [5]): 1.51 nM; EC50 (D(2) dopamine receptor [6]): 33.1 nM; Emax (D(2) dopamine receptor [7]): 104%
1.4	1030	736	CCCN(CCN1CCN(C(=O)c2ccc3[nH]ccc3c2)CC1)[C@H]1CCc2nc(N)sc2C1	Activity (Rattus norvegicus [8]): inactive; EC50 (D(3) dopamine receptor [5]): 0.56 nM; EC50 (D(2) dopamine receptor [6]): 70.7 nM; Emax (D(2) dopamine receptor [7]): 107%
4.17	269	64.5	CCCN(CCN1CCN(Cc2ccc3[nH]ccc3c2)CC1)C1CCc2c(O)cccc2C1 (configuration not stated)	–
4.59	852	–	CCCN(CCN1CCN(C(=O)c2cc3ccccc3[nH]2)CC1)C1CCc2nc(N)sc2C1 (racemic)	Activity [1]: Dose-dependent effect
15.9	134	8.46	CCCN(CCN1CCN(c2ccc3[nH]ccc3c2)CC1)[C@@H]1CCc2nc(N)sc2C1	–
16.8	1080	64.2	CCCN(CCN1CCN(C(=O)c2c[nH]c3ccc(O)cc23)CC1)C1CCc2nc(N)sc2C1 (configuration not stated)	–
52.8	2630	49.7	CCCN(CCN1CCN(C(=O)c2ccc3[nH]ccc3c2)CC1)[C@@H]1CCc2nc(N)sc2C1	–
1.09	902	828	CCCN(CCN1CCN(C(=O)c2c[nH]c3ccccc23)CC1)[C@H]1CCc2nc(N)sc2C1	EC50 (D(3) dopamine receptor [5]): 0.87 nM; EC50 (D(2) dopamine receptor [6]): 86.4 nM; Emax (D(2) dopamine receptor [7]): 91.6%
5.48	183	33.4	CCCN(CCN1CCN(Cc2cc3ccccc3[nH]2)CC1)C1CCc2c(O)cccc2C1 (configuration not stated)	–
2.78	928	334	CCCN(CCCN1CCN(C(=O)c2cc3ccccc3[nH]2)CC1)C1CCc2nc(N)sc2C1 (racemic)	–
54.1	2560	–	CCCN(CCN1CCN(C(=O)c2cc3ccccc3[nH]2)CC1)[C@@H]1CCc2nc(N)sc2C1	–
10.4	76.4	7.3	CCCN(CCN1CCN(c2ccc3[nH]ccc3c2)CC1)C1CCc2c(O)cccc2C1 (configuration not stated)	–
1.74	–	–	CCCN(CCCCN1CCN(C(=O)c2cc3ccccc3[nH]2)CC1)C1CCc2nc(N)sc2C1 (racemic)	–
1.92	46.7	24.3	CCCN(CCN1CCN(c2ccc3[nH]ccc3c2)CC1)C1CCc2nc(N)sc2C1 (racemic)	Activity [1]: Dose-dependent effect; IC50 [1]: 14500 nM
–	–	121	CCCN(CCN1CCN(c2nccc3ccccc23)CC1)[C@H]1CCc2nc(N)sc2C1	EC50 (D(3) dopamine receptor [5]): 0.82 nM
3.2	82.1	25.6	CCCN(CCN1CCN(Cc2c[nH]c3ccccc23)CC1)C1CCc2c(O)cccc2C1 (configuration not stated)	–
–	–	–	CCCN(CCC)CCc1cccc2c1CC(=O)N2	Activity (Rattus norvegicus [9]): Active
–	–	–	O=C1O[C@H]([C@@H](O)CO)C(O)=C1O [ASCORBIC ACID]	Activity [1]: Dose-dependent effect; IC50 [1]: 24900 nM
8.07	132	16.4	CCCN(CCN1CCN(Cc2ccc3[nH]ccc3c2)CC1)C1CCc2nc(N)sc2C1 (configuration not stated)	–
4.17	1500	360	CCCN(CCN1CCN(C(=O)c2c[nH]c3ccccc23)CC1)C1CCc2nc(N)sc2C1 (racemic)	Activity [1]: Dose-dependent effect
48.2	1320	27.3	CCCN(CCN1CCN(C(=O)c2c[nH]c3ccccc23)CC1)[C@@H]1CCc2nc(N)sc2C1	–
1.84	1070	–	CCCN(CCN1CCN(C(=O)c2cc3ccccc3[nH]2)CC1)[C@H]1CCc2nc(N)sc2C1	Activity (Rattus norvegicus [8]): inactive; EC50 (D(3) dopamine receptor [5]): 0.26 nM; Emax (D(2) dopamine receptor [7]): 101%
2.19	39	17.8	CCCN(CCN1CCN(c2ccc3[nH]ccc3c2)CC1)[C@H]1CCc2nc(N)sc2C1	EC50 (D(3) dopamine receptor [5]): 1.26 nM; EC50 (D(2) dopamine receptor [6]): 2.96 nM; Emax (D(2) dopamine receptor [7]): 107%; Activity (Rattus norvegicus [9]): Active
